As a reminder, the apparent Kd is a dissociation constant that holds for the conditions of the assay.

For this data set, the system named is MS2 coat protein. The data set is described as follows: apparent Kd, MS2 coat protein; higher = weaker binding; RNA-MaP array; tryptophan 2.4 mM where present. A digest of the protocol:
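Apparent Kd: the median of filtered binding-curve fits from single clusters. Designs were transcribed on Illumina sequencing-chip clusters by stalled E. coli RNA polymerase and titrated with SNAP-549-labelled MS2 coat protein from 0.7 or 1.5 nM, doubling to 3 µM, in 100 mM Tris-HCl pH 7.5, 80 mM KCl, 4 mM MgCl2, BSA, DTT, yeast tRNA and Tween-20. Each series ran without and then with constant ligand, and green signal was normalised to red-channel RNA signal and control-cluster median Fmax.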

[1] abbreviates: designed as: OFF switch for tryptophan, no ligand.
The mark [2] stands for this setting: ligand present: tryptophan, designed as: OFF switch for tryptophan.
The mark [3] stands for this setting: designed as: ON switch for tryptophan, no ligand.
Setting [4] is: ligand present: tryptophan, designed as: ON switch for tryptophan.

Consider “UGAUACCAGUCGGCCGCCACUAUGCUAGAUACUAGCAAUAAAGGGCGACAUGAGGAUCACCCAUGUAGGACCGGGACUGGUAUCU”, for which the “apparent Kd” value worked out at 11.2 nM under setting [1] and 14.8 nM under setting [2].

Take “AAUACCGGUCCUCGAAGGUGAUCCUCAUAACGAGGACCGGUACGGCCGCCACUCGAUAACAUGAGGAUCACCCAUGUAAUAAUAA”: the “apparent Kd” value worked out at 187 nM under setting [1] and 138 nM under setting [2].

Take “CGAGUAAGAACAAUCGAAUAACGGUUUUCGCGAGGACCGGUACGGCCGCCACUCGUGUGAUAUAACACAUGAGGAUCACCCAUGU”: the “apparent Kd” value stood at 26.3 nM under setting [3] and 24.4 nM under setting [4].

Regarding “CCGCACAUGAGGAUCACCCAUGUCCGGGUUCGAGGACCGGUACGGCCGCCACUCGGACAUGUGCGCCCUUCAUGCACUGUAUAAA”, the “apparent Kd” value runs as follows: under setting [3], 129 nM; under setting [4], 60.9 nM.

For the sequence “AGAAUAUAGUCGGCCGCCACUCUUCAUACAUGAGGAUCACCCAUGUUUAAUUCUUGGAUAUUCUUGAGGACCGGGACAUAGGCAU”, the “apparent Kd” value came to 18.4 nM under setting [3] and 16.8 nM under setting [4].

Turning to “UCCUGCAGAGCGGCCGCCACUGUGUUGCGUGAGGAUGACCCAACAUGAGGAUCACCCAUGUUGUUUAGGACCGGGCUUGCCUCGA”, the “apparent Kd” value reads like this: under setting [1], 13.4 nM; under setting [2], 12.3 nM.

As for “CUCAUCCACGCGGCCGCCACUAUAUUGUGGUGUGAAUGUGUCGUAAUACAUGAGGAUCACCCAUGUAGGACCGGGCGUGGAUGAG”, the “apparent Kd” value amounted to 20.1 nM under setting [1] and 32.9 nM under setting [2].

For the sequence “GGGUGGUAGGCGGCCGCCACUGAUUUUUAUUUAUAGAUGACAUGAGGAUCACCCAUGUAGAUAUGCAGGACCGGGCCUGUUGUUU”, the “apparent Kd” value under setting [3] amounted to 19.3 nM and the “apparent Kd” value under setting [4] is 17.8 nM.

On to “AACAUGAGGAUCACCCAUGUCCUCGUGUUCCGAGGACCGGUACGGCCGCCACUCGGUCCUCGCGAGGAUGGUCAAAGACUAUCCA”, for which the “apparent Kd” value is, setting by setting: under setting [3], 97.4 nM; under setting [4], 170 nM.

For “AGCACUGUGACGGCCGCCACUACAUAUAGGGUGGUCAGGUUCAUAAUACAUGAGGAUCACCCAUGUAGGACCGGGUCUCAGUGCA”, the “apparent Kd” value is, setting by setting: under setting [1], 12.5 nM; under setting [2], 14.4 nM.

As for “AACAUGAGGAUCACCCAUGUGUCCUCGAAACGAGGACCGGUACGGCCGCCACUCGAAAGGUGUUGACGAAAAGUCAGCACCAAAA”, the “apparent Kd” value under setting [1] turned out to be 302 nM and the “apparent Kd” value under setting [2] was determined as 930 nM.

With “UAUCGAGGUACAUGAGGAUCACCCAUGUAUCGAGGACCGGUACGGCCGCCACUCGAUAAUGGCGGAUCGUUAGUCCUCUUCGAUA”, the “apparent Kd” value by setting is: under setting [1], 10.7 nM; under setting [2], 11.4 nM.

Consider “AGAUUCGACACGGCCGCCACUCGUGCCGGAUUACCGAGUGUCGAACAUGAGGAUCACCCAUGUACGAGGACCGGGUGUUGAGUCU”, for which the “apparent Kd” value turned out to be 37.7 nM under setting [1] and 262 nM under setting [2].

For the sequence “AGUUUAGACACGGCCGCCACUCGUGACAGAUUUAGCAGUGGUCAACAUGAGGAUCACCCAUGUCUGAGGACCGGGUGUUGAGUUU”, the “apparent Kd” value under setting [1] stood at 177 nM and the “apparent Kd” value under setting [2] is 631 nM.

In the case of “UCUUUUUUCUUUUCUUCUUUCGGUUCUUUUCGAGGACCGGUACGGCCGCCACUCGAAACAUGAGGAUCACCCAUGUUUUGGUUUU”, the “apparent Kd” value was determined as 11.9 nM under setting [1] and 17.5 nM under setting [2].

As to “UUUAAAUAGACGGCCGCCACUGGAAUUAAUACAUGAGGAUCACCCAUGUAGAGAGAAUAAUAAUACAGGACCGGGUCUUCAUGAA”, the “apparent Kd” value under setting [3] is 31.4 nM and the “apparent Kd” value under setting [4] was determined as 12.5 nM.

Turning to “UAUAUAUAUCACGAACUGUGGUGUAUGUCCCGAGGACCGGUACGGCCGCCACUCGCGUGGUUCCACAUGAGGAUCACCCAUGUUG”, the “apparent Kd” value was determined as 18.9 nM under setting [1] and 22.7 nM under setting [2].

Take “ACAUGAGGAUCACCCAUGUGAAGCAGGGUACGAGGACCGGUACGGCCGCCACUCGAGCAUUAUACCGAGUGAAUGGCAACGAUGU”: the “apparent Kd” value under setting [1] came to 15.7 nM and the “apparent Kd” value under setting [2] came out at 17 nM.

As for “AUAAAAGGGUUAUAUAGAUUUAGGUCCAGUCGAGGACCGGUACGGCCGCCACUCGUACUGAAAUACAUGAGGAUCACCCAUGUUA”, the “apparent Kd” value is, setting by setting: under setting [3], 21.8 nM; under setting [4], 22.7 nM.

The record behind these values is the EternaBench riboswitch data.
